SENP7 block: blocks the human protease SENP7. Q9BQF6. inhibition, % at 5 µM. AID 434973. 330,000 tested, 1.5% active. recombinant SENP7, Z-RLRGG-aminoluciferin luminescence, 40 min;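 active = inhibition above about 50% at the single test dose, limit read from the data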;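 note: plate controls were DMSO with enzyme for no effect and no enzyme buffer wells for full effect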
SENP8 block-1: inhibitors of human SENP8 protease; 330,000 tested, 1.2% active; inhibition, % at 10 µM; purified SENP8, Z-RLRGG-aminoluciferin cleavage, luminescence; in the data active = inhibition above about 50%
SENP1 FRET inh: blocks the human SENP1 SUMO protease catalytic domain | Q9P0U3 | recombinant SENP1 catalytic domain, CyPet-SUMO1-YPet FRET cleavage | inhibition, % at 10 µM | 360,000 tested, 0.21% active | AID 624204;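 active = inhibition at least 30% at 10 µM, raw YFP signal under a set limit, fluorescence ratio 0.5 to 1.5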;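 note: 0% = enzyme with DMSO and 100% = no enzyme wells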
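System: Recombinant human SENP1 catalytic domain, His6-tagged | Incubation: Enzyme reaction for 50 min at room temperature, dark | Medium: Tris pH 8 with BME, BSA, NP40 and catalase | Also added: 25 nM SUMO1 FRET substrate | Compound: 10 µM single point, 0.5% DMSO | Measured by: FRET fluorescence in CFP and YFP emission channels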
Platelet DG rel: modulates dense granule release in human platelets; human platelet-rich plasma, SFLLRN dense granule ATP release, luminescence; AID 1663; inhibition, %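 (compounds screened at 7.5 µM in platelet-rich plasma)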; 300,000 tested, 0.22% active;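 active = mean replicate score, as percent of positive control, at or above 50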
SENP6 block: SENP6 protease inhibition | Q9GZR1 | Recombinant SENP6 catalytic domain, aminoluciferin luminescence | inhibition, % at 10 µM | 330,000 tested, 1.8% active | AID 2599;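 active = inhibition above about 50% at the single tested dose, limit read from the data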;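 note: plate controls were DMSO wells with enzyme for no effect and DMSO wells lacking enzyme for full effect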
Target sequence (Q9GZR1 628-1112 limits assumed): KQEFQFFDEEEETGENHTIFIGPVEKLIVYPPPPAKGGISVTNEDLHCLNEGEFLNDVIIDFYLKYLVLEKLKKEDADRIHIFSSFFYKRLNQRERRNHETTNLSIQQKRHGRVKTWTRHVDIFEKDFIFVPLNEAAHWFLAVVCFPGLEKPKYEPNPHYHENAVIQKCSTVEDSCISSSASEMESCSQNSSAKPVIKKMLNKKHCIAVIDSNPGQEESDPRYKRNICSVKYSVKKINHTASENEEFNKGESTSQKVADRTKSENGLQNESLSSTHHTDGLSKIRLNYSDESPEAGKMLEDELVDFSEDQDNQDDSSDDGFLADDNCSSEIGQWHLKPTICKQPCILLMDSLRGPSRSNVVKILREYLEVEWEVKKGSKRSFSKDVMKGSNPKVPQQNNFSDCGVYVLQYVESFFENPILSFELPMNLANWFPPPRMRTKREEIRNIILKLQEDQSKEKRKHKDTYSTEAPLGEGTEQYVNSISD
SENP8 block-2: blocks human SENP8 cleavage of Nedd8 substrate. 360,000 tested, 0.64% active. recombinant SENP8, Nedd8 substrate fluorescence. inhibition, % at 20 µM; in the data active = inhibition mostly above about 40%, no sharp cut-off; inactive = mostly below about 27%
SENP8 confirm: human SENP8 inhibition, confirmed; shares compounds with SENP7 block; Recombinant SENP8, Z-RLRGG-aminoluciferin luminescence, 60 min; inhibition, % at 12.5 µM; 6,200 tested, 40% active;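 active = mean inhibition across replicates above about 50%, limit read from the data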
SENP6 conf: confirmation of human SENP6 protease inhibitors; AID 488915; inhibition, % at 12.5 µM; recombinant SENP6, Z-RLRGG-aminoluciferin luminescence; 6,200 tested, 58% active; shares compounds with SENP7 block
SENP7 confirm: human SENP7 inhibition, confirmed; inhibition, % at 12.5 µM; AID 488917; shares compounds with SENP7 block; 6,200 tested, 69% active; recombinant SENP7, Z-RLRGG-aminoluciferin luminescence, 40 min
Casp3 SENP sel: caspase-3 inhibition (SENP selectivity assay); shares compounds with SENP7 block; purified caspase-3, Z-DEVD-aminoluciferin luminescence, 60 min; inhibition, % at 12.5 µM; 6,200 tested, 60% active; AID 488918;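 active = mean inhibition above about 50%, limit read from the data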;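 note: plate controls were enzyme with DMSO for no effect and wells without caspase-3 for full effect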
Target sequence (P42574 28-227 limits assumed): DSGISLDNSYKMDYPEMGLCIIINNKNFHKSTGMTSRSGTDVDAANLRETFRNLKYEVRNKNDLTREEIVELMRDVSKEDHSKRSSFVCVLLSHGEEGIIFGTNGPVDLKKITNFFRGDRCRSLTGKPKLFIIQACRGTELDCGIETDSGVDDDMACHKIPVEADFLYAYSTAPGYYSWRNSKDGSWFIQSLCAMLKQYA
Luc interf: luminescence interference (SENP counter-screen) | AID 488919 | inhibition, % at 12.5 µM | 6,200 tested, 39% active | Pre-incubated SENP8/Z-RLRGG-aminoluciferin, luciferase luminescence interference | shares compounds with SENP7 block;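 active = mean inhibition above about 50% when retested at one dose, limit read from the data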;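 note: plate controls were DMSO wells with completed reaction for no effect and substrate without enzyme for full effect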
Active calls of the source: *; . = no result given. Shown are actives, neighbours in structure and some others; about 2.6% of the full set was active somewhere.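 Rule for the calls, unless noted: active = mean inhibition above about 50% in the one-dose retest (limit read from the data); inactive = the rest.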

SMILES	SENP7 block	SENP8 block-1	SENP1 FRET inh	Platelet DG rel	SENP6 block	SENP8 block-2	SENP8 confirm	SENP6 conf	SENP7 confirm	Casp3 SENP sel	Luc interf
Oc1ccc(/C=C/c2ccc3ccccc3n2)cc1	101.6*	98.4*	19.7	90.2*	101.0*	-394.7	99.6*	100.3*	103.2*	99.0*	97.6*
O=C(O)c1ccc(Nc2cnc3ccccc3n2)cc1	96.6*	88.1*	-4.5	26.5	92.9*	-70.4	91.6*	92.3*	100.5*	96.8*	86.7*
S=C(Nc1ccccc1)Nc1ccccn1	.	.	2.1	.	.	11.1	.	.	.	.	.
Cc1cc(C)c2c(=N)c3ccccc3n(CCCCCCCCn3c4ccccc4c(=N)c4c(C)cc(C)nc43)c2n1	.	.	-28.4	.	.	-491.2	.	.	.	.	.
O=C(Nc1ccc(OC(F)(F)F)cc1)c1[nH]ncc1[N+](=O)[O-]	31.6	55.8*	-0.1	-0.6	71.5*	1.2	70.2*	67.7*	88.0*	58.7*	70.1*
CCCCCCNC(=O)O[C@H]1C[C@H](C(=O)OC)[C@H](C(=O)OC)C2CN(S(=O)(=O)c3ccc(C)cc3)C[C@@]21O (stereo partly drawn)	.	.	2.1	.	.	16.1	.	.	.	.	.
N=c1oc2cc(O)ccc2cc1C(=O)Nc1ccc(F)cc1	98.0*	92.3*	-28.4	4.4	96.1*	-292.3	91.0*	93.8*	99.6*	83.5*	61.7*
CC(=O)C[C@@H](O)CC(=O)[C@@H]1OC(=O)[C@@H](C)CCCCc2ccccc21	-1.8	-4.0	-1.8	.	5.1	3.7	.	.	.	.	.
Cc1ccc(C)c(NC(=O)c2cc3ccccc3o2)c1	53.3*	26.1	1.0	4.8	40.0	10.6	52.2*	48.9	77.7*	58.2*	30.6
CC(C)Cc1nnc(NC(=O)c2ccc(N3CCCC3=O)cc2)s1	2.0	-2.4	0.5	-2.3	-5.6	-85.0	.	.	.	.	.
Cc1ccccc1C1=NC(c2ccc(F)cc2F)ON1 (stereo not drawn)	33.6	35.4	0.7	5.1	66.3*	20.2	-13.6	4.8	40.3	13.6	4.7
Cc1ccc(O)c(NC(=O)c2ccc3c(c2)C(=O)N(CC(C)C)C3=O)c1	32.3	0.9	0.1	11.8	-2.8	16.6	.	.	.	.	.
COc1ccccc1Nc1nc(-c2cccnc2)cs1	52.7*	50.4*	0.1	-0.1	67.4*	16.0	-26.5	38.8	77.9*	42.5	59.8*
CSc1ccc(CN2CCC2(C)C(=O)NC2CCN(Cc3ccccc3)CC2)cc1 (stereo not drawn)	.	.	-2.7	.	.	11.7	.	.	.	.	.
CCOC(=O)c1nn(-c2ccc(C)cc2)c(=O)c2c(N)scc12	8.3	3.0	0.1	-2.1	21.6	13.8	.	.	.	.	.
CCc1sc(C(=O)N2CCc3ccccc32)cc1C	97.4*	92.7*	2.0	12.6	95.7*	7.5	96.2*	97.3*	102.3*	94.7*	85.7*
N/C(=N\OC(=O)c1ccc(Cl)cc1Cl)c1ccc(Cl)cc1	54.2*	36.7	1.9	-17.8	61.7*	18.1	13.1	34.7	69.1*	47.7	36.3
CN(C)C(=O)COC(=O)c1ccccc1Nc1ccc(SC(F)F)cc1	62.0*	52.1*	1.3	-0.3	-4.1	-171.9	29.7	59.7*	84.2*	25.1	6.1
COc1ccc(NC(=O)c2cccs2)cc1	31.3	15.8	-0.1	-7.5	59.7*	38.5	33.9	30.6	73.9*	78.6*	61.5*
CCOC(=O)CN1C(=O)NC2(CCCc3ccccc32)C1=O (stereo not drawn)	-6.6	6.4	-2.4	3.6	30.5	-0.4	.	.	.	.	.
COc1ccc(/C=C/c2noc(-c3ccccc3O)n2)cc1	88.5*	88.1*	-0.9	6.4	89.2*	-8.5	56.8*	49.2	61.8*	52.8*	4.4
CC(=O)Oc1ccccc1-c1nc(/C=C/c2ccccc2)no1	70.2*	43.3	0.6	0.3	61.2*	19.6	6.6	13.2	20.2	28.1	5.2
c1coc(CNc2nc3ccccc3s2)c1	42.5	16.9	-4.3	-3.3	57.9*	12.0	23.4	22.8	69.7*	55.4*	41.2
O=c1cc(-c2ccccc2)[nH]n1-c1ccc([N+](=O)[O-])cc1	25.3	79.2*	-1.5	-0.8	83.8*	39.7	85.9*	92.9*	99.7*	90.0*	70.7*
COc1cccc(C(=O)Nc2ccc3[nH]ncc3c2)c1	6.5	16.3	0.0	9.1	16.8	14.9	.	.	.	.	.
SMILES	SENP7 block	SENP8 block-1	SENP1 FRET inh	Platelet DG rel	SENP6 block	SENP8 block-2	SENP8 confirm	SENP6 conf	SENP7 confirm	Casp3 SENP sel	Luc interf
CSc1ncc(Cl)c(C(=O)Nc2cccc(Cl)c2)n1	1.5	-1.4	2.7	1.7	3.5	18.6	.	.	.	.	.
COc1cc(/C=C2\SC(=S)N(NC(=O)c3cccc(O)c3)C2=O)ccc1O	3.7	7.8	24.0	9.1	9.1	25.4	.	.	.	.	.
C/C(=N\Nc1nccnc1Cl)c1ccc(Br)cc1	1.5	1.3	-1.6	16.6	-9.6	-29.2	.	.	.	.	.
O=C(Nc1cc(-c2ccccc2)[nH]n1)c1ccccc1	62.4*	58.9*	-2.4	3.4	80.3*	0.6	68.1*	62.5*	87.5*	63.0*	70.6*
O=C(NCCc1ccccc1)c1ccc2c(c1)OCO2	57.1*	30.3	0.0	3.0	57.4*	16.3	52.0*	48.2	81.8*	78.3*	56.7*
O=C(Nc1ccc2c(c1)OCO2)c1ccc(COc2ccc3c(c2)CCC3)o1	-5.0	24.2	0.5	2.7	53.7*	5.9	15.7	30.3	36.6	14.2	19.6
COc1ccc(N=Nc2ccc3ccccc3c2)c(O)c1	97.6*	19.2	6.5	8.7	98.1*	27.3	43.2	39.7	26.1	40.6	-0.9
O=C(Nc1sc2c(c1C(=O)O)CCC2)c1ccccc1Cl	-1.3	-13.0	2.6	-9.5	16.9	-29.3	.	.	.	.	.
CCOc1ccc(OCc2ccc(C(=O)N/N=C(\C)c3ccccn3)cc2)cc1	.	.	0.5	-1.1	.	3.9	.	.	.	.	.
O=C(Nc1ccc(OC(F)(F)F)cc1)Nc1cccc([N+](=O)[O-])c1	24.4	28.2	2.6	0.6	56.1*	13.9	7.9	25.6	71.9*	5.6	-0.2
COc1cc(C2N=C(c3ccccc3)NO2)cc(Br)c1O (stereo not drawn)	28.0	77.2*	-6.2	1.8	91.2*	-165.4	85.0*	84.0*	91.7*	58.1*	85.2*

Source: PubChem BioAssay (several laboratories)
